For one assay, the system named is OVCAR-3. Nature of the assay: Antiproliferative activity against human OVCAR3 cells by SRB assay. The format is functional. Put shortly:
(§1)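 NCI 60-cell-line human tumor panel. Compounds first screened at one dose of 10^-5 M. Selected compounds then tested at five concentrations from 10^-8 to 10^-4 M. GI50 is the concentration giving 50% growth inhibition. GI50 values outside the tested range are assigned 10^-8 M or 10^-4 M.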
A general note: The SRB assay estimates cell density from bound dye.

For assay [1], the target named is T1, DNA topoisomerase 1 (Homo sapiens) (UniProt P11387).
T1 sequence (whole entry): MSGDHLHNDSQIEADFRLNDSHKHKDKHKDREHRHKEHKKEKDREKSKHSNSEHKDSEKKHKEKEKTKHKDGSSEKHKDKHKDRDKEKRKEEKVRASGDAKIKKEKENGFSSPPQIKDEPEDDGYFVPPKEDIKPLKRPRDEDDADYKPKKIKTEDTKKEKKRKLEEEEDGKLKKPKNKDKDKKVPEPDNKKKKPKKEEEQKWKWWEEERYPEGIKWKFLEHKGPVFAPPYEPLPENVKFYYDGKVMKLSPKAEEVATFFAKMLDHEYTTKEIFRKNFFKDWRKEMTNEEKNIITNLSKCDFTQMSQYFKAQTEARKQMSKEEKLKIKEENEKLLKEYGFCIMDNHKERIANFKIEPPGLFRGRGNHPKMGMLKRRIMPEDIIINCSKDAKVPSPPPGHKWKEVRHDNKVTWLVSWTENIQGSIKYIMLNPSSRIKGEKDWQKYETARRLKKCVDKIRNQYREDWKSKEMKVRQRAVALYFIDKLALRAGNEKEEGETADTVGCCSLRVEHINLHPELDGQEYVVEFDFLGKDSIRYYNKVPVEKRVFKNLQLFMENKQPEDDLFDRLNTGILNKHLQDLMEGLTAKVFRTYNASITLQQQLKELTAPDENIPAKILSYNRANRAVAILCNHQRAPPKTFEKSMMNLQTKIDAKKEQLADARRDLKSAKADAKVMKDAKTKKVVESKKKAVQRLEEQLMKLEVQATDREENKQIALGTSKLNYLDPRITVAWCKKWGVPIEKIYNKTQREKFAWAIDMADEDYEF
The experiment in a line: Inhibition of recombinant human TOP1 mediated DNA cleavage after 20 mins by gel electrophoresis relative to camptothecin. Set-up: concentration or dose not given beside the values. The procedure, abridged: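 117-bp oligonucleotide containing Top1 cleavage sites, 3'-end labeled with [α-32P]-dGTP by Klenow fill-in. About 2 nM substrate incubated with recombinant Top1 and various compound concentrations for 20 min at 25 °C in 10 mM Tris-HCl pH 7.5, 50 mM KCl, 5 mM MgCl2, 0.1 mM EDTA, 15 μg/mL BSA. Stopped with 0.5% SDS, run on 20% denaturing PAGE, phosphorimaged.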

In a further assay the test system is MCF7. Nature of the assay: Antiproliferative activity against human MCF7 cells by SRB assay. The format is functional. Put shortly:
as §1

Another assay deals with SN12C. The experiment in a line: Antiproliferative activity against human SN12C cells by SRB assay. The format is functional. The procedure, abridged:
as §1

A further assay relates to HCT-116. The experiment in a line: Antiproliferative activity against human HCT116 cells by SRB assay. In kind it is functional. Put shortly: as §1
For a further assay, the system named is DU-145. The experiment in a line: Antiproliferative activity against human DU145 cells by SRB assay. The format is functional. Put shortly: as §1
Another assay deals with HOP-62. Nature of the assay: Antiproliferative activity against human HOP62 cells by SRB assay. The format is functional. The procedure, abridged: as §1
The subject of the next assay is SF-539. The experiment in a line: Antiproliferative activity against human SF539 cells by SRB assay. In kind it is functional. The procedure, abridged:
as §1

The test system of a further assay is UACC-62. Nature of the assay: Antiproliferative activity against human UACC62 cells by SRB assay. In kind it is functional. The procedure, abridged: as §1

SMILES strings stand for the structures. Bounds are passed on as bounds.

Our source for the GI50 and inhibition values is ChEMBL document CHEMBL1821653, “Alcohol-, diol-, and carbohydrate-substituted indenoisoquinolines as topoisomerase I inhibitors: investigating the relationships involving stereochemistry, hydrogen bonding, and biological activity” (2011).

Usually GI50 stands for the concentration at which growth is held to half of that of the control. Usually inhibition stands for the drop in the measured response relative to a control, in per cent.

On to `C[C@@H](O)Cn1c2c(c3ccccc3c1=O)C(=O)c1ccccc1-2`, for which the 50% growth inhibitory concentration (GI50) in the assay with OVCAR-3 came out at 21.4 µM; in the assay with MCF7, 3.23 µM; in the assay with SN12C, 9.33 µM; in the assay with HCT-116 it was 5.52 µM; with DU-145, 8.32 µM; in the assay on HOP-62 it was 3.39 µM. The values for the GI50 in the assay with SF-539 and in the assay on UACC-62 were 6.31 µM and 10.2 µM, respectively. Besides, the inhibition in [1] came to 75%.
With `O=C1c2ccccc2-c2c1c1ccc([N+](=O)[O-])cc1c(=O)n2C[C@H](O)[C@@H](O)[C@H](O)[C@H](O)CO`, the concentration for 50% growth inhibition (GI50) with OVCAR-3 amounted to 4.26 µM; in the assay with MCF7 it was 0.88 µM; with SN12C it was 17.7 µM; in the assay with HCT-116, 5.08 µM; in the assay on DU-145, 4.76 µM; with HOP-62, 7.35 µM. Moreover, the concentration for 50% growth inhibition (GI50) was 2.61 µM in the assay with SF-539 and 2.98 µM in the assay on UACC-62. Further, the inhibition in [1] is more than 95%.
As to `O=C1c2ccccc2-c2c1c1ccccc1c(=O)n2CC(O)CO` (racemic), the 50% growth inhibitory concentration (GI50) in the assay on OVCAR-3 was determined as 18.6 µM; with MCF7, 3.55 µM; in the assay on SN12C, 2.95 µM; in the assay with HCT-116, 4.36 µM; in the assay with DU-145 it was 2.88 µM; with HOP-62 it was 7.76 µM. For the same compound, the GI50 was determined as 5.89 µM in the assay with SF-539 and 7.58 µM in the assay with UACC-62. The inhibition in assay [1] was 50%.
